The results in this text go back to publication PMC5601358 (Journal of Medicinal Chemistry, 2017).

The target in assay [1] is T1, human adenosine A3 receptor (Homo sapiens, UniProt P0DMS8).
T1 sequence (P0DMS8 1-318): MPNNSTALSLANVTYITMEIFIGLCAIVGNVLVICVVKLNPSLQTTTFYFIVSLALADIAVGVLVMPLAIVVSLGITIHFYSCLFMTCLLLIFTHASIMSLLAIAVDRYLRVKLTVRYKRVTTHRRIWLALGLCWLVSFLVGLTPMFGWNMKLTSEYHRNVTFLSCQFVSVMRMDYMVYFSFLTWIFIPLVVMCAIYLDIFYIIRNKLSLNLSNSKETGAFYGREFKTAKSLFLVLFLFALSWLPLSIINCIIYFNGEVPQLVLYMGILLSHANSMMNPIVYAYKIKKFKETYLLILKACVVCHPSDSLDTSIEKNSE
Briefly: Radioligand competition association assay with [3H]34. Type of assay: binding. The settings on record: for residence time: read-out: RT (residence time).

Assay [2] has as its target T2, hA3R stably expressed on CHO cell membranes (Homo sapiens, UniProt P0DMS8).
T2 sequence (P0DMS8 1-318): T1 sequence (P0DMS8 1-318)
In words: [35S]GTPγS binding assay, 2-Cl-IB-MECA-stimulated, Schild analysis. Type of assay: biochemical. The settings on record: for Mode of antagonism: 2-Cl-IB-MECA concentration-effect curves, antagonist at 30-, 100-, 300-fold Ki; for Schild slope: Coincubation with 2-Cl-IB-MECA 30 min, 25 °C. Summed up:
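CHO membranes stably expressing human A3 receptor (15 μg) in 50 mM Tris-HCl, 5 mM MgCl2, 1 mM EDTA, 0.05% BSA, 1 mM DTT, pH 7.4, with 1 μM GDP and 5 μg saponin. Agonist 0.1 nM–10 μM plus ~0.3 nM [35S]GTPγS (final). DMSO ≤0.1%. Basal: untreated membranes; maximum: 10 μM agonist. GF/B filtration, scintillation counting. Curves normalized and combined, n ≥ 3.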

In assay [3] the target is T1, human adenosine A3 receptor. In words: Radioligand displacement assay with [3H]34. Type of assay: binding. The note with it: 25 °C, [3H]34, hA3R stably expressed on CHO cell membranes, n ≥ 3.

Molecules are shown by their SMILES.

As for `CCCn1c(=O)c2c(nc3cc(OC)ccn32)n(Cc2ccccc2)c1=O` [Compound 1, 1-Benzyl-8-methoxy-3-propyl-1H,3H-pyrido[2,1-f]purine-2,4-dione], in assay [1], the koff came to 0.00032 s⁻¹, the kon was found to be 850000 M⁻¹ s⁻¹ and the residence time was determined as 52 ± 0.3 min.
For `COc1ccn2c(c1)nc1c2c(=O)n(CC2CC2)c(=O)n1Cc1ccccc1` [Compound 2, 1-Benzyl-3-(cyclopropylmethyl)-8-methoxypyrido[2,1-f]purine-2,4(1H,3H)-dione] the same measures were 6e-05 s⁻¹, 2.8e+06 M⁻¹ s⁻¹ and 315 ± 105 min.
In the case of `COc1ccn2c(c1)nc1c2c(=O)[nH]c(=O)n1Cc1ccccc1` [Compound 5, 1-Benzyl-8-methoxy-1H,3H-pyrido[2,1-f]purine-2,4-dione], in assay [1], the koff was 0.014 s⁻¹, the kon is 530000 M⁻¹ s⁻¹ and the residence time worked out at 2.2 ± 1.4 min. In addition, in assay [2], the Mode of antagonism entry is “surmountable antagonism” and the Schild slope was found to be 1.0 ± 0.2.
Turning to `CCCCCn1c(=O)c2c(nc3cc(OC)ccn32)n(Cc2ccccc2)c1=O` [Compound 9, 1-Benzyl-8-methoxy-3-pentyl-1H,3H-pyrido[2,1-f]purine-2,4-dione], in assay [1], the koff turned out to be 0.0006 s⁻¹, the association rate constant (kon) was 1.1e+06 M⁻¹ s⁻¹ and the residence time was determined as 28 ± 2.2 min.
Consider `CCCCCCn1c(=O)c2c(nc3cc(OC)ccn32)n(Cc2ccccc2)c1=O` [Compound 10, 1-Benzyl-3-hexyl-8-methoxypyrido[2,1-f]purine-2,4(1H,3H)-dione], for which the “pKi ± SEM” value in assay [3] is reported as 8.6 ± 0.1. In addition, in assay [1], the koff turned out to be 8.2e-05 s⁻¹, the kon came out at 230000 M⁻¹ s⁻¹ and the residence time was determined as 213 ± 35 min.
With `CCCCCCCn1c(=O)c2c(nc3cc(OC)ccn32)n(Cc2ccccc2)c1=O` [Compound 11, 1-Benzyl-3-heptyl-8-methoxypyrido[2,1-f]purine-2,4(1H,3H)-dione], in assay [1], the koff turned out to be 6.2e-05 s⁻¹, the kon was 420000 M⁻¹ s⁻¹ and the residence time was determined as 278 ± 45 min.
On to `C=CCn1c(=O)c2c(nc3cc(OC)ccn32)n(Cc2ccccc2)c1=O` [Compound 12, 3-Allyl-1-benzyl-8-methoxypyrido[2,1-f]purine-2,4(1H,3H)-dione], for which the “pKi ± SEM” value in assay [3] was determined as 8.3 ± 0.1.
Take `COCCn1c(=O)c2c(nc3cc(OC)ccn32)n(Cc2ccccc2)c1=O` [Compound 15, 1-Benzyl-8-methoxy-3-(2-methoxyethyl)-1H,3H-pyrido[2,1-f]purine-2,4-dione]: in assay [3], the “pKi ± SEM” value was 7.7 ± 0.2. In addition, in assay [1], the koff was found to be 0.00063 s⁻¹, the kon amounted to 430000 M⁻¹ s⁻¹ and the residence time came out at 27 ± 2.6 min.
With `COc1ccn2c(c1)nc1c2c(=O)n(CC(C)C)c(=O)n1Cc1ccccc1` [Compound 17, 1-Benzyl-3-isobutyl-8-methoxypyrido[2,1-f]purine-2,4(1H,3H)-dione], in assay [1], the koff stood at 0.0002 s⁻¹, the on-rate constant (kon) stood at 780000 M⁻¹ s⁻¹ and the residence time worked out at 148 ± 102 min.
For `COc1ccn2c(c1)nc1c2c(=O)n(CC(C)(C)C)c(=O)n1Cc1ccccc1` [Compound 18, 1-Benzyl-8-methoxy-3-(3-neopentyl)-1H,3H-pyrido[2,1-f]purine-2,4-dione], in assay [1], the koff turned out to be 0.00011 s⁻¹, the kon stood at 550000 M⁻¹ s⁻¹ and the residence time came to 250 ± 147 min.
Turning to `CCc1ccc(Cn2c(=O)n(CC3CC3)c(=O)c3c2nc2cc(OC)ccn23)cc1` [Compound 26, 3-(Cyclopropylmethyl)-1-(4-ethylbenzyl)-8-methoxypyrido[2,1-f]purine-2,4(1H,3H)-dione], the “pKi ± SEM” value in assay [3] was 9.2 ± 0.04.
For the molecule `COc1cccc(Cn2c(=O)n(CC3CC3)c(=O)c3c2nc2cc(OC)ccn23)c1` [Compound 27, 3-(Cyclopropylmethyl)-8-methoxy-1-(3-methoxybenzyl)pyrido[2,1-f]purine-2,4(1H,3H)-dione], in assay [1], the koff turned out to be 4.7e-05 s⁻¹, the kon worked out at 480000 M⁻¹ s⁻¹ and the residence time came to 376 ± 58 min. Also, in assay [2], the Mode of antagonism result is listed as “insurmountable antagonism” and the Schild slope was found to be 0.9 ± 0.2.
Consider `COc1ccc(Cn2c(=O)n(CC3CC3)c(=O)c3c2nc2cc(OC)ccn23)cc1` [Compound 28, 3-(Cyclopropylmethyl)-8-methoxy-1-(4-methoxybenzyl)pyrido[2,1-f]purine-2,4(1H,3H)-dione], for which, in assay [1], the koff turned out to be 7.8e-05 s⁻¹, the kon worked out at 480000 M⁻¹ s⁻¹ and the residence time came out at 250 ± 72 min.
For the molecule `COc1ccn2c(c1)nc1c2c(=O)n(CC2CC2)c(=O)n1Cc1cccc(Cl)c1` [Compound 29, 1-(3-Chlorobenzyl)-3-(cyclopropylmethyl)-8-methoxypyrido[2,1-f]purine-2,4(1H,3H)-dione], in assay [1], the koff stood at 0.00047 s⁻¹, the kon was found to be 820000 M⁻¹ s⁻¹ and the residence time turned out to be 36 ± 5.5 min.
Taken in the same sequence, the figures for `COc1ccn2c(c1)nc1c2c(=O)n(CC2CC2)c(=O)n1Cc1ccc(Cl)cc1` [Compound 30, 1-(4-Chlorobenzyl)-3-(cyclopropylmethyl)-8-methoxypyrido[2,1-f]purine-2,4(1H,3H)-dione] were 0.00082 s⁻¹, 3e+06 M⁻¹ s⁻¹ and 20 ± 0.5 min.
`COc1ccn2c(c1)nc1c2c(=O)n(CC2CC2)c(=O)n1Cc1ccc(Cl)c(Cl)c1` [Compound 31, 3-(Cyclopropylmethyl)-1-(3,4-dichlorobenzyl)-8-methoxypyrido[2,1-f]purine-2,4(1H,3H)-dione]: in assay [1], the koff worked out at 5.3e-05 s⁻¹, the kon amounted to 100000 M⁻¹ s⁻¹ and the residence time stood at 391 ± 137 min.
